# Laboratory results taken from ChEMBL document CHEMBL4190234, “Design, synthesis and anticancer activity of new monastrol analogues bearing 1,3,4-oxadiazole moiety” (Eur J Med Chem, 2017).
# Key:
# [1] = tested on: SW-620; assay: Growth inhibition of human SW620 cells at 10 uM incubated for 48 hrs by sulforhodamine B assay relative to control; format: functional; settings: SW-620, 48 h, read-out: GI
# In short: (§1)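 NCI single-dose screen: cells grown in RPMI 1640 with 5% FBS and 2 mM L-glutamine, plated at 5,000–40,000 cells/well and preincubated 24 h at 37 °C, 5% CO2. Compounds taken from DMSO stock and tested at final 10 µM for 48 h. Cells fixed with TCA, stained with 0.4% SRB, absorbance read at 515 nm. Percentage growth calculated against untreated controls; controls held DMSO at the same dilution.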
# [2] = tested on: SK-MEL-5; assay: Growth inhibition of human SK-MEL-5 cells at 10 uM incubated for 48 hrs by sulforhodamine B assay relative to control; format: functional; settings: SK-MEL-5, 48 h, read-out: GI; in short: as §1
# [3] = tested on: OVCAR-8; assay: Growth inhibition of human OVCAR8 cells at 10 uM incubated for 48 hrs by sulforhodamine B assay relative to control; format: functional; settings: OVCAR-8, 48 h, read-out: GI
# In short: (§2)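 Single-dose screen at 10 μM final: cells in RPMI 1640, 5% FBS, 2 mM L-glutamine, plated 5,000–40,000/well, preincubated 24 h at 37°C, 5% CO2; drug 48 h; adherent cells fixed with 10% TCA, suspension cells with 16% TCA; SRB stain, absorbance 515 nm; percentage growth versus untreated control, with time-zero plates.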
# [4] = tested on: NCI-H226; assay: Growth inhibition of human NCI-H226 cells at 10 uM incubated for 48 hrs by sulforhodamine B assay relative to control; format: functional; settings: NCI-H226, 48 h, read-out: GI; in short: as §2
# [5] = tested on: BT-549; assay: Growth inhibition of human BT549 cells at 10 uM incubated for 48 hrs by sulforhodamine B assay relative to control; format: functional; settings: BT-549, 48 h, read-out: GI; in short: as §2
# [6] = tested on: MOLT-4; assay: Growth inhibition of human MOLT4 cells incubated for 24 hrs by MTT assay; format: functional, cell-based; settings: MOLT-4, 24 h
# [7] = tested on: RXF 393; assay: Growth inhibition of human RXF393 cells at 10 uM incubated for 48 hrs by sulforhodamine B assay relative to control; format: functional; settings: RXF 393, 48 h, read-out: GI; in short: as §2
# [8] = tested on: DU-145; assay: Growth inhibition of human DU145 cells at 10 uM incubated for 48 hrs by sulforhodamine B assay relative to control; format: functional; settings: DU-145, 48 h, read-out: GI; in short: as §2
# [9] = tested on: HCC 2998; assay: Growth inhibition of human HCC2998 cells at 10 uM incubated for 48 hrs by sulforhodamine B assay relative to control; format: functional; settings: HCC 2998, 48 h, read-out: GI; in short: as §2
# [10] = tested on: EKVX; assay: Growth inhibition of human EKVX cells at 10 uM incubated for 48 hrs by sulforhodamine B assay relative to control; format: functional; settings: read-out: GI; in short: as §2
# [11] = tested on: OVCAR-3; assay: Growth inhibition of human OVCAR3 cells at 10 uM incubated for 48 hrs by sulforhodamine B assay relative to control; format: functional; settings: OVCAR-3, 48 h, read-out: GI; in short: as §2
# [12] = tested on: A498; assay: Growth inhibition of human A498 cells at 10 uM incubated for 48 hrs by sulforhodamine B assay relative to control; format: functional; settings: A498, 48 h, read-out: GI; in short: as §2
# [13] = tested on: NCI-H322M; assay: Growth inhibition of human NCI-H322M cells at 10 uM incubated for 48 hrs by sulforhodamine B assay relative to control; format: functional; settings: read-out: GI; in short: as §2
# [14] = tested on: SF-268; assay: Growth inhibition of human SF268 cells at 10 uM incubated for 48 hrs by sulforhodamine B assay relative to control; format: functional; settings: SF-268, 48 h, read-out: GI; in short: as §1
# [15] = tested on: MDA-MB-468; assay: Growth inhibition of human MDA-MB-468 cells at 10 uM incubated for 48 hrs by sulforhodamine B assay relative to control; format: functional; settings: MDA-MB-468, 48 h, read-out: GI; in short: as §2
# [16] = tested on: IGROV-1; assay: Growth inhibition of human IGROV1 cells at 10 uM incubated for 48 hrs by sulforhodamine B assay relative to control; format: functional; settings: IGROV-1, 48 h, read-out: GI; in short: as §2
# [17] = tested on: KM12; assay: Growth inhibition of human KM12 cells at 10 uM incubated for 48 hrs by sulforhodamine B assay relative to control; format: functional; settings: KM12, 48 h, read-out: GI; in short: as §2
# [18] = tested on: PC-3; assay: Growth inhibition of human PC3 cells at 10 uM incubated for 48 hrs by sulforhodamine B assay relative to control; format: functional; settings: PC-3, 48 h, read-out: GI; in short: as §2
# [19] = tested on: MOLT-4; assay: Growth inhibition of human MOLT4 cells at 10 uM incubated for 48 hrs by sulforhodamine B assay relative to control; format: functional; settings: MOLT-4, 48 h, read-out: GI; in short: as §2
# [20] = tested on: SN12C; assay: Growth inhibition of human SN12C cells at 10 uM incubated for 48 hrs by sulforhodamine B assay relative to control; format: functional; settings: read-out: GI; in short: as §1
# [21] = tested on: SK-OV-3; assay: Growth inhibition of human SKOV3 cells at 10 uM incubated for 48 hrs by sulforhodamine B assay relative to control; format: functional; settings: SK-OV-3, 48 h, read-out: GI; in short: as §1
# [22] = tested on: SF-295; assay: Growth inhibition of human SF295 cells at 10 uM incubated for 48 hrs by sulforhodamine B assay relative to control; format: functional; settings: SF-295, 48 h, read-out: GI; in short: as §1
# [23] = tested on: M14; assay: Growth inhibition of human M14 cells at 10 uM incubated for 48 hrs by sulforhodamine B assay relative to control; format: functional; settings: M14, 48 h, read-out: GI; in short: as §2
# [24] = tested on: HOP-92; assay: Growth inhibition of human HOP92 cells at 10 uM incubated for 48 hrs by sulforhodamine B assay relative to control; format: functional; settings: HOP-92, 48 h, read-out: GI; in short: as §2
# [25] = tested on: HOP-62; assay: Growth inhibition of human HOP62 cells at 10 uM incubated for 48 hrs by sulforhodamine B assay relative to control; format: functional; settings: HOP-62, 48 h, read-out: GI; in short: as §2
# [26] = tested on: Malme-3M; assay: Growth inhibition of human MALME-3M cells at 10 uM incubated for 48 hrs by sulforhodamine B assay relative to control; format: functional; settings: read-out: GI; in short: as §2
# [27] = tested on: NCI-H460; assay: Growth inhibition of human NCI-H460 cells at 10 uM incubated for 48 hrs by sulforhodamine B assay relative to control; format: functional; settings: NCI-H460, 48 h, read-out: GI; in short: as §2
# [28] = tested on: K562; assay: Growth inhibition of human K562 cells at 10 uM incubated for 48 hrs by sulforhodamine B assay relative to control; format: functional; settings: K562, 48 h, read-out: GI; in short: as §2
# [29] = tested on: CAKI-1; assay: Growth inhibition of human Caki1 cells at 10 uM incubated for 48 hrs by sulforhodamine B assay relative to control; format: functional; settings: CAKI-1, 48 h, read-out: GI; in short: as §2
# [30] = tested on: COLO 205; assay: Growth inhibition of human COLO205 cells at 10 uM incubated for 48 hrs by sulforhodamine B assay relative to control; format: functional; settings: COLO 205, 48 h, read-out: GI; in short: as §2
# [31] = tested on: RPMI-8226; assay: Growth inhibition of human RPMI8226 cells at 10 uM incubated for 48 hrs by sulforhodamine B assay relative to control; format: functional; settings: RPMI-8226, 48 h, read-out: GI; in short: as §2
SMILES,inhibition of growth at 10 µM [1] [%],inhibition of growth at 10 µM [2] [%],inhibition of growth at 10 µM [3] [%],inhibition of growth at 10 µM [4] [%],inhibition of growth at 10 µM [5] [%],inhibition of growth at 10 µM [7] [%],inhibition of growth at 10 µM [8] [%],inhibition of growth at 10 µM [9] [%],inhibition of growth at 10 µM [10] [%],inhibition of growth at 10 µM [11] [%],inhibition of growth at 10 µM [12] [%],inhibition of growth at 10 µM [13] [%],inhibition of growth at 10 µM [14] [%],inhibition of growth at 10 µM [15] [%],inhibition of growth at 10 µM [16] [%],inhibition of growth at 10 µM [17] [%],inhibition of growth at 10 µM [18] [%],inhibition of growth at 10 µM [19] [%],inhibition of growth at 10 µM [20] [%],inhibition of growth at 10 µM [21] [%],other results
CCOC(=O)C1=C(C)NC(SCc2nnc(-c3ccc(Cl)cc3)o2)=NC1c1ccc(Cl)cc1Cl (configuration not stated),33.8,19.7,45.8,21,10.3,56.6,26.9,15.5,22.8,37.2,22.3,21.1,26.7,11.6,56.1,36.6,54.9,88.8,34.6,< 10,IC50 [6]: 80 nM; inhibition of growth at 10 µM [22]: 52.8%; inhibition of growth at 10 µM [23]: 34.8%; inhibition of growth at 10 µM [24]: 73.6%; inhibition of growth at 10 µM [25]: 17.5%; inhibition of growth at 10 µM [26]: 27.2%; inhibition of growth at 10 µM [27]: 40.8%
CCOC(=O)C1=C(C)NC(SCc2nnc(-c3ccc(C)cc3)o2)=NC1c1ccc(F)cc1 (configuration not stated),< 10,14.5,17.8,10.1,12.8,< 10,< 10,< 10,< 10,< 10,< 10,10.3,< 10,18.1,13.9,< 10,26.8,21.6,19.9,< 10,inhibition of growth at 10 µM [28]: 14.7%; inhibition of growth at 10 µM [29]: 24.7%; inhibition of growth at 10 µM [30]: < 10%; inhibition of growth at 10 µM [31]: 27.2%; inhibition of growth at 10 µM [22]: 12.1%; inhibition of growth at 10 µM [23]: < 10%; inhibition of growth at 10 µM [24]: 37%; inhibition of growth at 10 µM [25]: < 10%; inhibition of growth at 10 µM [26]: < 10%; inhibition of growth at 10 µM [27]: < 10%
